One block for each molecule: values may come before it.
Columns and labels:
[1] = system: lymphoma; assay: (§1) Percentage of cells in G1 cell cycle phase of lymphoma cells after 24 hr treatment; assay type: functional; settings: Homo sapiens
[2] = system: lymphoma; assay: (§2) Percentage of cells in G1 cell cycle phase of lymphoma cells after 48 hr treatment; assay type: functional; settings: Homo sapiens
[3] = system: lymphoma; assay: (§3) Percentage of cells in G2-M cell cycle phase of lymphoma cells after 24 hr treatment; assay type: functional; settings: Homo sapiens
[4] = system: lymphoma; assay: (§4) Percentage of cells in G2-M cell cycle phase of lymphoma cells after 48 hr treatment; assay type: functional; settings: Homo sapiens
[5] = system: lymphoma; assay: (§5) Percentage of cells in S cell cycle phase of lymphoma cells after 24 hr treatment; assay type: functional; settings: Homo sapiens
[6] = system: lymphoma; assay: (§6) Percentage of cells in S cell cycle phase of lymphoma cells after 48 hr treatment; assay type: functional; settings: Homo sapiens
[7] = Ratio of IC50 values was calculated by IC50 cytidine incorporation/IC50 cell proliferation; assay type: functional
Method in brief: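 Ratio of the [14C]cytidine-incorporation IC50 to the cell-proliferation IC50, both measured in Burkitt's lymphoma cells.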

[8] = Mean IC50 value of the compound; assay type: functional
Method in brief: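 Geometric mean of clonogenic soft-agar IC50 values across the tumor xenografts tested: 10 raised to the mean of log IC50 over all xenografts.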

[9] = system: CCRF-CEM; assay: Cytotoxic activity against human acute lymphoblastic leukemia (CCRF-CEM) cell line; assay type: functional, cell-based
[10] = system: HT-29; assay: Cytotoxic activity against colon adenocarcinoma (HT-29) cell line; assay type: functional, cell-based, Homo sapiens
Method in brief: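 HT-29 colon adenocarcinoma cells in McCoy's 5A with 10% FCS, glutamine and penicillin/streptomycin, about 10 000 cells/well. After a 4 h preincubation, cells were exposed to compound (DMSO up to 0.5% final) for 72 h at 37 °C, 5% CO2. Readout was SRB assay. IC50 from dose-response curves; mean of at least three independent experiments run in duplicate.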

[11] = Inhibition of [14C]-cytidine incorporation into DNA in Burkitt''s lymphoma cells; assay type: functional, cell-based, Homo sapiens
Method in brief: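 Intact exponentially growing Burkitt's lymphoma cells, (1-2)×10^6/mL, incubated with compound at 37 °C for 90 min, then 0.7 μCi [14C]cytidine added. Cells TCA-precipitated and RNase-treated in Tris-HCl pH 8 for 2 h at 37 °C, then reprecipitated with TCA. Pellet dissolved in NaOH and counted by scintillation. IC50 is the mean of two experiments run in duplicate.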

[12] = Inhibition of cell proliferation in Burkitt's lymphoma cells; assay type: functional, cell-based, Homo sapiens
[13] = system: CXF1103; assay: Inhibition of cell proliferation of human colon CXF1103 tumor xenograft in colony forming assay; assay type: functional, cell-based
[14] = system: HT-29; assay: Inhibition of cell proliferation of human colon HT-29X tumor xenograft in colony forming assay; assay type: functional, cell-based
[15] = system: LXFL 529; assay: Inhibition of cell proliferation of human lung large cell LXFL529 tumor xenograft in colony forming assay; assay type: functional, cell-based
[16] = system: LXFS538; assay: Inhibition of cell proliferation of human lung small cell LXFS538 tumor xenograft in colony forming assay; assay type: functional, cell-based
[17] = system: MCF7; assay: Inhibition of cell proliferation of human breast MCF7X tumor xenograft in colony forming assay; assay type: functional, cell-based
[18] = system: MEXF989; assay: Inhibition of cell proliferation of human melanoma MEXF989 tumor xenograft in colony forming assay; assay type: functional, cell-based
[19] = system: MX1; assay: Inhibition of cell proliferation of human breast MXI tumor xenograft in colony forming assay; assay type: functional, cell-based
[20] = system: MEXF276L; assay: Inhibition of cell proliferation of human melanoma MEXF276L tumor xenograft in colony forming assay; assay type: functional, cell-based
[21] = system: PAXF546; assay: Inhibition of cell proliferation of human pancreas PAXF546 tumor xenograft in colony forming assay; assay type: functional, cell-based
[22] = system: PAXF736; assay: Inhibition of cell proliferation of human pancreas PAXF736 tumor xenograft in colony forming assay; assay type: functional, cell-based
[23] = system: CXF280; assay: Inhibition of cell proliferation of human colon CXF280 tumor xenograft in colony forming assay; assay type: functional, cell-based
[24] = as §1; assay type: functional, Homo sapiens
[25] = as §2; assay type: functional, Homo sapiens
[26] = as §3; assay type: functional, Homo sapiens
[27] = as §4; assay type: functional, Homo sapiens
[28] = as §5; assay type: functional, Homo sapiens
[29] = as §6; assay type: functional, Homo sapiens
[30] = system: CXF158; assay: Inhibition of cell proliferation of human colon CXF158 tumor xenograft in colony forming assay; assay type: functional, cell-based
[31] = system: OVXF1023 cell line; assay: Inhibition of cell proliferation of human ovary OVXF1023 tumor xenograft in colony forming assay; assay type: functional, cell-based, Female gonad
[32] = system: OVXF1353 cell line; assay: Inhibition of cell proliferation of human ovary OVXF1353 tumor xenograft in colony forming assay; assay type: functional, cell-based, Female gonad
[33] = system: RXF 423; assay: Inhibition of cell proliferation of human renal RXF423 tumor xenograft in colony forming assay; assay type: functional, cell-based

Mean IC50 [8]: 0.37 nM
Molecule: N-[(1E)-1-(5-methylpyrazin-2-yl)ethylidene]-3-azabicyclo[3.2.2]nonane-3-carbohydrazonothioic acid.chloro Cu(II)complex [listing 1 of 2 here]
Activity [1]: 53.1% | Activity [2]: 52.7% | Activity [3]: 19.9% | Activity [4]: 17.7% | Activity [5]: 25.9% | Activity [6]: 29.4% | IC50 ratio [7]: 495

Molecule: C/C(=N\N=C(/S)N1CC2CCC(CC2)C1)c1cnccn1
IC50 ([9]; Homo sapiens, CCRF-CEM): 11 nM | IC50 ([10]; Homo sapiens, HT-29): 11 nM

IC50 [11]: 180 nM | IC50 [14]: 0.85 nM | IC50 [17]: 0.21 nM
Molecule: N-[(1E)-1-(3-methylpyrazin-2-yl)ethylidene]-3-azabicyclo[3.2.2]nonane-3-carbohydrazonothioic acid.chloro Cu(II)complex [listing 1 of 2 here]
IC50 [12]: 6 nM | IC50 ([9]; ccrf-cem): 6 nM | IC50 [13]: < 0.1 nM | IC50 [15]: < 0.1 nM | IC50 [16]: 0.22 nM | IC50 [18]: 3 nM | IC50 [19]: 5 nM | IC50 [20]: 36 nM | IC50 [21]: 0.56 nM | IC50 [22]: < 0.1 nM | IC50 [23]: < 0.1 nM

Mean IC50 [8]: 0.37 nM
Molecule: N-[(1E)-1-(3-methylpyrazin-2-yl)ethylidene]-3-azabicyclo[3.2.2]nonane-3-carbohydrazonothioic acid.chloro Cu(II)complex [listing 2 of 2 here]
Activity [1]: 51.9% | Activity [2]: 49.3% | Activity [3]: 17% | Activity [4]: 9.81% | Activity [5]: 22.8% | Activity [6]: 29.8% | IC50 ratio [7]: 30

IC50 [11]: 37200 nM
Molecule: NC(=O)NO [HYDROXYUREA]
Activity [24]: 48.2% | Activity [25]: 21.27% | Activity [26]: 11.9% | Activity [27]: 19.52% | Activity [28]: 38.22% | Activity [29]: 45.1% | IC50 ([12]; Homo sapiens): 140000 nM | IC50 ratio [7]: 0.26

Molecule: C/C(=N\N=C(/S)N1CC2CCC(CC2)C1)c1ccncn1
IC50 ([9]; Homo sapiens, CCRF-CEM): 20 nM | IC50 ([10]; Homo sapiens, HT-29): 50 nM

Molecule: N-[(1E)-1-pyrimidin-4-ylethylidene]-3-azabicyclo[3.2.2]nonane-3-carbohydrazonothioic acid.chloro Cu(II)complex
IC50 ([9]; ccrf-cem): < 10 nM | IC50 ([10]; ht-29): < 10 nM

Molecule: Copper(II) Complex
IC50 ([9]; ccrf-cem): 300 nM | IC50 ([10]; ht-29): 1510 nM

Mean IC50 [8]: 1 nM
Molecule: N-[(1E)-1-(6-methylpyrimidin-4-yl)ethylidene]-3-azabicyclo[3.2.2]nonane-3-carbohydrazonothioic acid.chloro Cu(II)complex [listing 1 of 2 here]
Activity [1]: 64.5% | Activity [2]: 59.2% | Activity [3]: 13.6% | Activity [4]: 11.4% | Activity [5]: 21.7% | Activity [6]: 21.5% | IC50 ratio [7]: 11.7

Molecule: N-[(1E)-1-pyrazin-2-ylethylidene]-3-azabicyclo[3.2.2]nonane-3-carbohydrazonothioic acid.chloro Cu(II)complex
IC50 ([9]; ccrf-cem): < 10 nM | IC50 ([10]; ht-29): < 10 nM

IC50 [11]: 2970 nM | IC50 [14]: 1 nM | IC50 [17]: < 0.1 nM
Molecule: N-[(1E)-1-(5-methylpyrazin-2-yl)ethylidene]-3-azabicyclo[3.2.2]nonane-3-carbohydrazonothioic acid.chloro Cu(II)complex [listing 2 of 2 here]
IC50 [12]: 6 nM | IC50 ([9]; ccrf-cem): 5 nM | IC50 [13]: < 0.1 nM | IC50 [30]: 0.13 nM | IC50 ([10]; ht-29): 4 nM | IC50 [15]: < 0.1 nM | IC50 [18]: 0.7 nM | IC50 [19]: 4 nM | IC50 [20]: 14 nM | IC50 [31]: 10 nM | IC50 [32]: 24 nM | IC50 [21]: 0.2 nM | IC50 [22]: < 10 nM | IC50 [33]: 4 nM | IC50 [23]: < 0.1 nM

IC50 [11]: 210 nM | IC50 [14]: 5 nM | IC50 [17]: 0.2 nM
Molecule: N-[(1E)-1-(6-methylpyrimidin-4-yl)ethylidene]-3-azabicyclo[3.2.2]nonane-3-carbohydrazonothioic acid.chloro Cu(II)complex [listing 2 of 2 here]
IC50 ([9]; ccrf-cem): 10 nM | IC50 [13]: 0.11 nM | IC50 [30]: 2 nM | IC50 ([10]; ht-29): 4 nM | IC50 [15]: < 0.1 nM | IC50 [18]: 0.84 nM | IC50 [19]: 14 nM | IC50 [31]: 15 nM | IC50 [32]: 19 nM | IC50 [21]: 3 nM | IC50 [22]: 15 nM | IC50 [33]: 26 nM | IC50 [23]: 0.2 nM

Molecule: N-[(1E)-1-(6-methylpyridazin-3-yl)ethylidene]-3-azabicyclo[3.2.2]nonane-3-carbohydrazonothioic acid.chloro Cu(II)complex
IC50 ([9]; ccrf-cem): 130 nM | IC50 ([10]; ht-29): 870 nM
